According to ChEMBL document CHEMBL5058577, “EUbOPEN Chemogenomics Library 2 (Multiplex)” (2022):

System: HEK-293T
Assay: Multiplex assay against HEK293T
Format: toxicity, cell-based
Conditions: human
How it was run: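 At seeding, live cells were stained with Hoechst33342, BioTracker Green Microtubule Cytoskeleton Dye, MitoTracker Red and Annexin V Alexa Fluor 680. After compound addition they were imaged on a CQ1 microscope at 37°C and 5% CO2, and CellPathfinder machine-learning gating sorted them into Hoechst high-intensity objects or normal cells, with normal cells further split into healthy, pyknosed or fragmented nuclei and pyknosed cells into mitotic or apoptotic. Tubulin, mitochondrial-mass and membrane-permeability phenotypes are given as per cents of cells with healthy nuclei.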

[1] = 12 h, 1 µM, compound concentration 1 uM, replicate 1
[2] = 12 h, 1 µM, compound concentration 1 uM, replicate 2
[3] = 12 h, 10 µM, compound concentration 10 uM, replicate 1
[4] = 12 h, 10 µM, compound concentration 10 uM, replicate 2
[5] = 24 h, 1 µM, compound concentration 1 uM, replicate 1
[6] = 24 h, 1 µM, compound concentration 1 uM, replicate 2
[7] = 24 h, 10 µM, compound concentration 10 uM, replicate 1
[8] = 24 h, 10 µM, compound concentration 10 uM, replicate 2
[9] = 48 h, 1 µM, compound concentration 1 uM, replicate 1
[10] = 48 h, 1 µM, compound concentration 1 uM, replicate 2
[11] = 48 h, 10 µM, compound concentration 10 uM, replicate 1
[12] = 48 h, 10 µM, compound concentration 10 uM, replicate 2

CCc1nn2c(C)cc(C)nc2c1Cc1ccc(-c2nnc(C3CCNCC3)o2)cc1
Population Apoptotic (%) [1]: 35% | Population Fragmented Nuclei (%) [1]: 9% | Population Healthy Nuclei (%) [1]: 80% | Population Hoechst High Intensity Objects (%) [1]: 7% | Population Membrane Permeable-Phenotype (%) [1]: 0% | Population Mitochondria Different-Phenotype (%) [1]: 54% | Population Mitotic Cells (%) [1]: 64% | Population Normal (%) [1]: 92% | Population Pyknosed Nuclei (%) [1]: 10% | Population Tubulin-Different-Phenotype (%) [1]: 37% | Total Cell Count [1]: 401 | Population Apoptotic (%) [2]: 51% | Population Fragmented Nuclei (%) [2]: 7% | Population Healthy Nuclei (%) [2]: 78% | Population Hoechst High Intensity Objects (%) [2]: 5% | Population Mitochondria Different-Phenotype (%) [2]: 62% | Population Mitotic Cells (%) [2]: 48% | Population Normal (%) [2]: 94% | Population Pyknosed Nuclei (%) [2]: 13% | Population Tubulin-Different-Phenotype (%) [2]: 19% | Total Cell Count [2]: 395 | Population Apoptotic (%) [3]: 63% | Population Fragmented Nuclei (%) [3]: 6% | Population Healthy Nuclei (%) [3]: 68% | Population Hoechst High Intensity Objects (%) [3]: 11% | Population Membrane Permeable-Phenotype (%) [3]: 0% | Population Mitochondria Different-Phenotype (%) [3]: 85% | Population Mitotic Cells (%) [3]: 36% | Population Normal (%) [3]: 88% | Population Pyknosed Nuclei (%) [3]: 25% | Population Tubulin-Different-Phenotype (%) [3]: 65% | Total Cell Count [3]: 319 | Population Apoptotic (%) [4]: 56% | Population Fragmented Nuclei (%) [4]: 4% | Population Healthy Nuclei (%) [4]: 78% | Population Hoechst High Intensity Objects (%) [4]: 12% | Population Mitochondria Different-Phenotype (%) [4]: 86% | Population Mitotic Cells (%) [4]: 43% | Population Normal (%) [4]: 87% | Population Pyknosed Nuclei (%) [4]: 17% | Population Tubulin-Different-Phenotype (%) [4]: 48% | Total Cell Count [4]: 293 | Population Apoptotic (%) [5]: 44% | Population Fragmented Nuclei (%) [5]: 10% | Population Healthy Nuclei (%) [5]: 76% | Population Hoechst High Intensity Objects (%) [5]: 4% | Population Membrane Permeable-Phenotype (%) [5]: 0% | Population Mitochondria Different-Phenotype (%) [5]: 36% | Population Mitotic Cells (%) [5]: 55% | Population Normal (%) [5]: 95% | Population Pyknosed Nuclei (%) [5]: 13% | Population Tubulin-Different-Phenotype (%) [5]: 23% | Total Cell Count [5]: 529 | Population Apoptotic (%) [6]: 34% | Population Fragmented Nuclei (%) [6]: 7% | Population Healthy Nuclei (%) [6]: 78% | Population Hoechst High Intensity Objects (%) [6]: 5% | Population Mitochondria Different-Phenotype (%) [6]: 50% | Population Mitotic Cells (%) [6]: 65% | Population Normal (%) [6]: 94% | Population Tubulin-Different-Phenotype (%) [6]: 19% | Total Cell Count [6]: 542 | Population Apoptotic (%) [7]: 69% | Population Fragmented Nuclei (%) [7]: 11% | Population Healthy Nuclei (%) [7]: 72% | Population Hoechst High Intensity Objects (%) [7]: 5% | Population Membrane Permeable-Phenotype (%) [7]: 0% | Population Mitochondria Different-Phenotype (%) [7]: 73% | Population Mitotic Cells (%) [7]: 30% | Population Normal (%) [7]: 94% | Population Pyknosed Nuclei (%) [7]: 15% | Population Tubulin-Different-Phenotype (%) [7]: 50% | Total Cell Count [7]: 448 | Population Apoptotic (%) [8]: 41% | Population Fragmented Nuclei (%) [8]: 10% | Population Healthy Nuclei (%) [8]: 77% | Population Hoechst High Intensity Objects (%) [8]: 7% | Population Mitochondria Different-Phenotype (%) [8]: 78% | Population Mitotic Cells (%) [8]: 58% | Population Normal (%) [8]: 92% | Population Pyknosed Nuclei (%) [8]: 11% | Population Tubulin-Different-Phenotype (%) [8]: 45% | Total Cell Count [8]: 389 | Population Apoptotic (%) [9]: 28% | Population Fragmented Nuclei (%) [9]: 12% | Population Healthy Nuclei (%) [9]: 79% | Population Hoechst High Intensity Objects (%) [9]: 2% | Population Membrane Permeable-Phenotype (%) [9]: 0% | Population Mitochondria Different-Phenotype (%) [9]: 25% | Population Mitotic Cells (%) [9]: 71% | Population Normal (%) [9]: 97% | Population Pyknosed Nuclei (%) [9]: 8% | Population Tubulin-Different-Phenotype (%) [9]: 15% | Total Cell Count [9]: 842 | Population Apoptotic (%) [10]: 32% | Population Fragmented Nuclei (%) [10]: 11% | Population Healthy Nuclei (%) [10]: 83% | Population Hoechst High Intensity Objects (%) [10]: 5% | Population Mitochondria Different-Phenotype (%) [10]: 24% | Population Mitotic Cells (%) [10]: 67% | Population Normal (%) [10]: 94% | Population Pyknosed Nuclei (%) [10]: 5% | Population Tubulin-Different-Phenotype (%) [10]: 10% | Total Cell Count [10]: 829 | Population Apoptotic (%) [11]: 54% | Population Fragmented Nuclei (%) [11]: 14% | Population Healthy Nuclei (%) [11]: 72% | Population Hoechst High Intensity Objects (%) [11]: 4% | Population Membrane Permeable-Phenotype (%) [11]: 0% | Population Mitochondria Different-Phenotype (%) [11]: 59% | Population Mitotic Cells (%) [11]: 45% | Population Normal (%) [11]: 95% | Population Pyknosed Nuclei (%) [11]: 13% | Population Tubulin-Different-Phenotype (%) [11]: 32% | Total Cell Count [11]: 517 | Population Apoptotic (%) [12]: 50% | Population Fragmented Nuclei (%) [12]: 12% | Population Healthy Nuclei (%) [12]: 80% | Population Hoechst High Intensity Objects (%) [12]: 3% | Population Mitochondria Different-Phenotype (%) [12]: 56% | Population Mitotic Cells (%) [12]: 50% | Population Normal (%) [12]: 96% | Population Pyknosed Nuclei (%) [12]: 6% | Population Tubulin-Different-Phenotype (%) [12]: 26% | Total Cell Count [12]: 607

CN(C)C(=O)Cn1cc(-c2ccc(-c3nnc4ccccn34)cc2)cn1
Population Apoptotic (%) [1]: 31% | Population Fragmented Nuclei (%) [1]: 7% | Population Healthy Nuclei (%) [1]: 80% | Population Hoechst High Intensity Objects (%) [1]: 9% | Population Membrane Permeable-Phenotype (%) [1]: 0% | Population Mitochondria Different-Phenotype (%) [1]: 40% | Population Mitotic Cells (%) [1]: 68% | Population Normal (%) [1]: 90% | Population Pyknosed Nuclei (%) [1]: 11% | Population Tubulin-Different-Phenotype (%) [1]: 32% | Total Cell Count [1]: 432 | Population Apoptotic (%) [2]: 43% | Population Healthy Nuclei (%) [2]: 79% | Population Hoechst High Intensity Objects (%) [2]: 10% | Population Mitochondria Different-Phenotype (%) [2]: 59% | Population Mitotic Cells (%) [2]: 56% | Population Normal (%) [2]: 89% | Population Pyknosed Nuclei (%) [2]: 12% | Population Tubulin-Different-Phenotype (%) [2]: 27% | Total Cell Count [2]: 337 | Population Apoptotic (%) [3]: 32% | Population Fragmented Nuclei (%) [3]: 9% | Population Healthy Nuclei (%) [3]: 76% | Population Hoechst High Intensity Objects (%) [3]: 7% | Population Membrane Permeable-Phenotype (%) [3]: 0% | Population Mitochondria Different-Phenotype (%) [3]: 61% | Population Mitotic Cells (%) [3]: 67% | Population Normal (%) [3]: 92% | Population Pyknosed Nuclei (%) [3]: 14% | Population Tubulin-Different-Phenotype (%) [3]: 42% | Total Cell Count [3]: 427 | Population Apoptotic (%) [4]: 51% | Population Fragmented Nuclei (%) [4]: 7% | Population Healthy Nuclei (%) [4]: 80% | Population Hoechst High Intensity Objects (%) [4]: 8% | Population Mitochondria Different-Phenotype (%) [4]: 55% | Population Mitotic Cells (%) [4]: 48% | Population Normal (%) [4]: 91% | Population Pyknosed Nuclei (%) [4]: 12% | Population Tubulin-Different-Phenotype (%) [4]: 18% | Total Cell Count [4]: 356 | Population Apoptotic (%) [5]: 27% | Population Fragmented Nuclei (%) [5]: 10% | Population Healthy Nuclei (%) [5]: 77% | Population Hoechst High Intensity Objects (%) [5]: 6% | Population Membrane Permeable-Phenotype (%) [5]: 0% | Population Mitochondria Different-Phenotype (%) [5]: 28% | Population Mitotic Cells (%) [5]: 72% | Population Normal (%) [5]: 93% | Population Pyknosed Nuclei (%) [5]: 12% | Population Tubulin-Different-Phenotype (%) [5]: 22% | Total Cell Count [5]: 595 | Population Apoptotic (%) [6]: 46% | Population Fragmented Nuclei (%) [6]: 9% | Population Healthy Nuclei (%) [6]: 82% | Population Hoechst High Intensity Objects (%) [6]: 7% | Population Mitochondria Different-Phenotype (%) [6]: 44% | Population Mitotic Cells (%) [6]: 53% | Population Normal (%) [6]: 92% | Population Pyknosed Nuclei (%) [6]: 7% | Population Tubulin-Different-Phenotype (%) [6]: 18% | Total Cell Count [6]: 447 | Population Apoptotic (%) [7]: 35% | Population Fragmented Nuclei (%) [7]: 7% | Population Healthy Nuclei (%) [7]: 78% | Population Hoechst High Intensity Objects (%) [7]: 4% | Population Membrane Permeable-Phenotype (%) [7]: 0% | Population Mitochondria Different-Phenotype (%) [7]: 44% | Population Mitotic Cells (%) [7]: 64% | Population Normal (%) [7]: 95% | Population Pyknosed Nuclei (%) [7]: 13% | Population Tubulin-Different-Phenotype (%) [7]: 27% | Total Cell Count [7]: 506 | Population Apoptotic (%) [8]: 61% | Population Fragmented Nuclei (%) [8]: 13% | Population Healthy Nuclei (%) [8]: 79% | Population Hoechst High Intensity Objects (%) [8]: 7% | Population Mitochondria Different-Phenotype (%) [8]: 39% | Population Mitotic Cells (%) [8]: 38% | Population Normal (%) [8]: 92% | Population Pyknosed Nuclei (%) [8]: 7% | Population Tubulin-Different-Phenotype (%) [8]: 11% | Total Cell Count [8]: 425 | Population Apoptotic (%) [9]: 18% | Population Fragmented Nuclei (%) [9]: 11% | Population Healthy Nuclei (%) [9]: 81% | Population Hoechst High Intensity Objects (%) [9]: 3% | Population Membrane Permeable-Phenotype (%) [9]: 0% | Population Mitochondria Different-Phenotype (%) [9]: 20% | Population Mitotic Cells (%) [9]: 81% | Population Normal (%) [9]: 96% | Population Pyknosed Nuclei (%) [9]: 6% | Population Tubulin-Different-Phenotype (%) [9]: 13% | Total Cell Count [9]: 946 | Population Apoptotic (%) [10]: 32% | Population Healthy Nuclei (%) [10]: 80% | Population Hoechst High Intensity Objects (%) [10]: 4% | Population Mitochondria Different-Phenotype (%) [10]: 22% | Population Mitotic Cells (%) [10]: 67% | Population Normal (%) [10]: 95% | Population Pyknosed Nuclei (%) [10]: 7% | Population Tubulin-Different-Phenotype (%) [10]: 12% | Total Cell Count [10]: 572 | Population Apoptotic (%) [11]: 30% | Population Fragmented Nuclei (%) [11]: 18% | Population Healthy Nuclei (%) [11]: 74% | Population Hoechst High Intensity Objects (%) [11]: 5% | Population Membrane Permeable-Phenotype (%) [11]: 0% | Population Mitochondria Different-Phenotype (%) [11]: 24% | Population Mitotic Cells (%) [11]: 69% | Population Normal (%) [11]: 94% | Population Pyknosed Nuclei (%) [11]: 6% | Population Tubulin-Different-Phenotype (%) [11]: 14% | Total Cell Count [11]: 753 | Population Apoptotic (%) [12]: 37% | Population Fragmented Nuclei (%) [12]: 14% | Population Healthy Nuclei (%) [12]: 79% | Population Hoechst High Intensity Objects (%) [12]: 2% | Population Mitochondria Different-Phenotype (%) [12]: 27% | Population Mitotic Cells (%) [12]: 62% | Population Normal (%) [12]: 97% | Population Pyknosed Nuclei (%) [12]: 5% | Population Tubulin-Different-Phenotype (%) [12]: 12% | Total Cell Count [12]: 616
